Screens (PubChem BioAssay)
An excerpt weighted towards active compounds, which were near 6.3% of everything screened.
SF1 activator: activators of human SF-1, primary screen, cell-based, CHO-K1, Gal4-SF-1 LBD, luciferase luminescence | CHO-K1 Gal4-SF-1 LBD luciferase reporter; % increase over DMSO SF-1-specific signal | activation, % at 10 µM | hit rate 1.9% among 65,000;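 active means activation above the mean activation of all tested compounds plus 3 SD, cut at about 50% in these data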
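Test system: transient Gal4-SF-1 LBD reporter, CHO-K1; Amount: 4,000 CHO-K1 cells per well; Doses: 10 µM only; Timing: compound exposure 20 h at 37 °C; Signal: luciferase light emission; Read-out basis: percent activation relative to DMSO median and mock-transfected background; Control set: DMSO negative control and −SF1 background wells; Replicates: one test per compound.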
MT1-MMP txn act: MT1-MMP promoter reporter activation – cell-based, luciferase luminescence, primary screen | HT1080 MT1-MMP promoter luciferase reporter, overnight; stronger effect = higher value | activation factor at 10 µM | hit rate 0.16% among 86,000;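 active means activation factor of at least 2 for MT1-MMP transcription at 10 µM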
M1 agonist: M1 muscarinic receptor agonists, primary screen, CHO-M1 cells, Fluo-4 calcium, agonist mode | Muscarinic acetylcholine receptor M1 | Fluo-4 calcium fluorescence; stronger effect = higher value | hit rate 3% among 64,000 | B-score at 10 µM;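 active means fluorescence rise, raw or as B-score row- and column-corrected plate score, outside the 99.7% band of its plate's samples, either direction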
M1 antag: antagonists of rat M1 muscarinic receptor; B-score at 10 µM; CHO-M1 cells, Fluo-4 calcium, ACh EC80 antagonist mode; stronger effect = lower value; AID 628, 2007; hit rate 3.4% among 64,000;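 active means calcium fluorescence response, raw or row-and-column corrected B-score, differing from the plate sample mean either way at a set confidence level, mostly lower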
RORA act: activators of orphan receptor RORA, primary screen, cell-based, luminescence | hit rate 1.5% among 65,000 | CHO-K1 Gal4-RORA LBD luciferase reporter; percent increase over mock-subtracted basal signal | Nuclear receptor ROR-alpha (Homo sapiens), P35398 | activation, % at 10 µM;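 active means activation above the mean of all tested compounds plus 3 SD, cut at about 49% in these data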
Target sequence (P35398 whole entry, looked up, the tested form may be a part): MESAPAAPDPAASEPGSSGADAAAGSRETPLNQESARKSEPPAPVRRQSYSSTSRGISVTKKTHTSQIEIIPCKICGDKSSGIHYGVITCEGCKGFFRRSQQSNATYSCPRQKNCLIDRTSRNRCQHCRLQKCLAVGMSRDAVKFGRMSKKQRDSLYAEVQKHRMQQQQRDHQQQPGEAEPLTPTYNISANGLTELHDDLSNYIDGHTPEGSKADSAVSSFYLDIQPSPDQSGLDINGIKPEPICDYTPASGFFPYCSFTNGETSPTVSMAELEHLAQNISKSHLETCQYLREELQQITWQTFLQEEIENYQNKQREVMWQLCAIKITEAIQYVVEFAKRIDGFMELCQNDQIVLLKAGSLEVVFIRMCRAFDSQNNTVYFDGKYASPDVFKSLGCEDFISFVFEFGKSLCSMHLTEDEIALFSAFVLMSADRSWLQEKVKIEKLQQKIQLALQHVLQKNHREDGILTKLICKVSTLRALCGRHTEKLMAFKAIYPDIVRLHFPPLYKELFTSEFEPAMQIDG
Of the large screens only hits and unclear results are named; the others gave an inactive call.

O=C(CC1(O)C(=O)N(Cc2ccc3c(c2)OCO3)c2ccccc21)c1ccccc1 (configuration not stated)	none
Cc1csc2nc(CNC(=O)c3ccco3)cn12	SF1 activator 52
CCOC(=O)N1CCC(Nc2c(N3CCN(c4cc(Cl)ccc4C)CC3)c(=O)c2=O)CC1	none
CC(=O)NCc1cn2c(C)csc2n1	none
CSc1cccc(NC(=O)Nc2ccccc2)c1	SF1 activator 50, RORA act 63
O=C(Nc1ccc(-c2cn3ccsc3n2)cc1)c1ccc(F)c(S(=O)(=O)N2CCOCC2)c1	SF1 activator 57
Oc1ccccc1-c1cc(-c2ccco2)[nH]n1	MT1-MMP txn act 2.1 (no result: SF1 activator, M1 agonist, M1 antag, RORA act)
Cc1ccc(NC(=O)C2CCCN(c3ncccn3)C2)cc1F (configuration not stated)	SF1 activator 67
Oc1ccccc1Nc1nc(NCC2CCCO2)c2ccccc2n1 (configuration not stated)	none
O=C(CN(Cc1ccccc1F)C(=O)Cn1nnc(-c2cccs2)n1)NC1CCCCC1	none (no result: SF1 activator, M1 agonist, M1 antag, RORA act)
CCOC(=O)c1c(C)oc2c1c(C(c1cccnc1)N1CCN(C)CC1)c(O)c1ccccc12 (configuration not stated)	M1 agonist 3.37
O=C(NC1CCCC1)c1cc(-c2cccs2)on1	RORA act 109
CC1CCN(CCCNC(=O)c2ccc(CSCc3cccc(Cl)c3)o2)CC1	none (no result: SF1 activator, M1 agonist, M1 antag, RORA act)
O=C(Nc1ccccc1)Nc1cccc2cccnc12	RORA act 86.2
Cn1c(-c2ccc3ccccc3n2)nc2cnccc21	SF1 activator 65, RORA act 55
CCOC(=O)N1CCN(S(=O)(=O)c2ccc(C(=O)Nc3sc4c(c3C#N)CCC4)cc2)CC1	SF1 activator 74
COC(=O)[C@@]1(Cc2ccccc2)[C@H]2c3cc(C(=O)N4CCCC4)n(Cc4ccccc4)c3C[C@H]2CN1C(=O)c1ccccc1	none (no result: SF1 activator, M1 agonist, M1 antag, RORA act)
COC(=O)[C@@]1(Cc2ccc(F)cc2)[C@H]2c3cc(C(=O)N4CCCC4)n(Cc4c(CO)[nH]cc(C)c4=O)c3C[C@H]2CN1C(=O)c1ccccc1	none (no result: SF1 activator, M1 agonist, M1 antag, RORA act)
O=C(NCc1ccc2c(c1)OCO2)c1ccc(N2C(=O)C3CCCCC3C2=O)cc1 (configuration not stated)	none (no result: SF1 activator, M1 agonist, M1 antag, RORA act)
CC(=O)Nc1ccc(Nc2ncnc3c2cnn3-c2ccc(C)cc2C)cc1	none (no result: SF1 activator, M1 agonist, M1 antag, RORA act)
O=c1cc(-c2ccc(F)cc2)oc2ccccc12	none (no result: SF1 activator, M1 agonist, M1 antag, RORA act)
O=C(NC1CCCCC1)c1cc(-c2ccco2)on1	SF1 activator 58
COc1cc(C2C(C#N)=C(N)Oc3cc(C)n(Cc4ccccn4)c(=O)c32)cc2c1OCO2 (configuration not stated)	M1 agonist 33.8, M1 antag -10
COc1ccccc1S(=O)(=O)Cc1ccc(C(=O)NC(C)c2ccc3c(c2)OCCO3)o1 (configuration not stated)	none
C=CCOc1ccc(/C(O)=C2/C(=O)C(=O)N(CCCn3ccnc3)C2c2cccs2)cc1 (configuration not stated)	none
O=C(Nc1ccc(OC(F)F)cc1)Nc1cccc(C(F)(F)F)c1	none (no result: SF1 activator, M1 agonist, M1 antag, RORA act)
Cc1ccccc1OCCCC(=O)Nc1ccc(N2CCOCC2)cc1	none
Cc1nc(CCNC(=O)COc2ccccc2)cs1	none
Cc1ccc(OCc2nc(-c3ccccc3)no2)c(C)c1	SF1 activator 59
Cc1ccc(C(=O)Nc2ncc(Cc3ccc(F)cc3)s2)o1	SF1 activator 119
CCC(CC)C(=O)NCCc1cc2c(C)ccc(C)c2[nH]c1=O	none
COc1ccc(N2CCN(C(=O)c3ccc4nc(N5CCCCC5)sc4c3)CC2)cc1	RORA act 68
Brc1ccc(-c2cnc(-c3cccs3)o2)cc1	SF1 activator 52
COc1ccc(-c2nc(C#N)c(N3CCCCCC3)o2)cc1OC	none
O=C(c1cc(-c2ccc(Cl)c(Cl)c2)on1)N1CCCC1	RORA act 59.9
CC1(C)Cc2c(sc(NC(=O)c3ccc(Br)o3)c2C#N)CO1	SF1 activator 62, MT1-MMP txn act 2.3
COCCOC(=O)c1[nH]c2c(c1C)C(=O)CC(c1cc(OC)ccc1OC)C2 (configuration not stated)	RORA act 75
c1ccc(Nc2nc(-c3cccnc3)cs2)nc1	M1 agonist -2.7, RORA act 52
Cc1ccc(C(C)NC(=O)c2ccco2)cc1C (configuration not stated)	none
CCC(C)Sc1nc2ccccc2n1CC(=O)O (configuration not stated)	none (no result: SF1 activator, M1 agonist, M1 antag, RORA act)
CC(=O)N1CCC(N(C(=O)Nc2ccc(C)c(C)c2)C2CCCC2)CC1	M1 antag 3
Cn1c(SCc2nc3ccccc3s2)nnc1-c1cccs1	none
CCOC(=O)c1sc(NC(=O)c2ccc(Cl)s2)cc1C	SF1 activator 54, RORA act 78
OC1CCCCC1Sc1nc2ccccc2s1 (configuration not stated)	SF1 activator 59
COc1ccccc1N1CCN(C(=O)c2c(-c3ccccc3Cl)noc2C)CC1	none
Cc1c(-c2nc(N)nc(Nc3ccccc3F)n2)oc2ccccc12	SF1 activator 73, RORA act 108
COc1ccc(OC)c2sc(NC(=O)c3ccc(Br)s3)nc12	SF1 activator 53.3
Cc1cccc(NC(=O)c2cc3ccccc3o2)c1	SF1 activator 89.5
Cc1cc(O)ccc1Nc1nc(-c2sc(N)nc2C)cs1	none
COc1ccccc1/C=c1\sc2nc(-c3cccs3)nn2c1=O	none
Nc1nc(CSc2ncn(-c3ccccc3)n2)cs1	SF1 activator 59.4
O=C(Nc1nncs1)c1c(F)c(F)c(F)c(F)c1F	M1 antag 1
Cc1noc(/C=C/c2ccco2)c1S(=O)(=O)N1CCC(C(=O)N2CCc3ccccc3C2)CC1	none
CN1C(=O)c2cccc(NC(=O)Cc3ccccc3)c2C1=O	none (no result: MT1-MMP txn act)
CCOC(=O)Cn1cnc2sc3c(c2c1=O)CCC3	none
O=C(Nc1cccc(-c2cn3ccccc3n2)c1)c1cnccn1	SF1 activator 52
CC(C)CN1C(=S)SC(C)(C)C1n1oc(=O)n(-c2ccc(Cl)cc2)c1=O (configuration not stated)	none (no result: SF1 activator, M1 agonist, M1 antag, RORA act)
CC1=C(C)SC(=C(C#N)c2nnc(N3CCOCC3)n2-c2ccccc2)S1	none
Cc1ccc(F)cc1NC(=O)c1c(-c2ccccc2)noc1C	none
Cc1c(=O)n(OCc2c(F)cccc2F)c2ccccc2[n+]1[O-]	none
Cc1ccc(CNc2ccc3c(c2)ncn3C)cc1	SF1 activator 57.1, RORA act 63.0 (no result: M1 agonist, M1 antag)
COC(=O)c1cccc(NC(=O)CSc2nc3cccnc3n2C)c1	RORA act 81.5
COc1ccc2c(c1)CCc1c(C(=O)NC3CCCCC3)noc1-2	SF1 activator 54.1 (no result: M1 agonist, M1 antag)
COc1ccccc1N1CCN(C(=O)CSc2nc(C)c(Cc3ccccc3)c(=O)[nH]2)CC1	none
